29 molecules from ChEMBL document CHEMBL1152488, “Synthesis and evaluation of pyrido[1,2-a]pyrimidines as inhibitors of nitric oxide synthases” (Eur J Med Chem, 2009) can be followed below.

Assay [1] deals with T1, Nitric oxide synthase, inducible (Mus musculus) (UniProt P29477).
T1 sequence (whole entry): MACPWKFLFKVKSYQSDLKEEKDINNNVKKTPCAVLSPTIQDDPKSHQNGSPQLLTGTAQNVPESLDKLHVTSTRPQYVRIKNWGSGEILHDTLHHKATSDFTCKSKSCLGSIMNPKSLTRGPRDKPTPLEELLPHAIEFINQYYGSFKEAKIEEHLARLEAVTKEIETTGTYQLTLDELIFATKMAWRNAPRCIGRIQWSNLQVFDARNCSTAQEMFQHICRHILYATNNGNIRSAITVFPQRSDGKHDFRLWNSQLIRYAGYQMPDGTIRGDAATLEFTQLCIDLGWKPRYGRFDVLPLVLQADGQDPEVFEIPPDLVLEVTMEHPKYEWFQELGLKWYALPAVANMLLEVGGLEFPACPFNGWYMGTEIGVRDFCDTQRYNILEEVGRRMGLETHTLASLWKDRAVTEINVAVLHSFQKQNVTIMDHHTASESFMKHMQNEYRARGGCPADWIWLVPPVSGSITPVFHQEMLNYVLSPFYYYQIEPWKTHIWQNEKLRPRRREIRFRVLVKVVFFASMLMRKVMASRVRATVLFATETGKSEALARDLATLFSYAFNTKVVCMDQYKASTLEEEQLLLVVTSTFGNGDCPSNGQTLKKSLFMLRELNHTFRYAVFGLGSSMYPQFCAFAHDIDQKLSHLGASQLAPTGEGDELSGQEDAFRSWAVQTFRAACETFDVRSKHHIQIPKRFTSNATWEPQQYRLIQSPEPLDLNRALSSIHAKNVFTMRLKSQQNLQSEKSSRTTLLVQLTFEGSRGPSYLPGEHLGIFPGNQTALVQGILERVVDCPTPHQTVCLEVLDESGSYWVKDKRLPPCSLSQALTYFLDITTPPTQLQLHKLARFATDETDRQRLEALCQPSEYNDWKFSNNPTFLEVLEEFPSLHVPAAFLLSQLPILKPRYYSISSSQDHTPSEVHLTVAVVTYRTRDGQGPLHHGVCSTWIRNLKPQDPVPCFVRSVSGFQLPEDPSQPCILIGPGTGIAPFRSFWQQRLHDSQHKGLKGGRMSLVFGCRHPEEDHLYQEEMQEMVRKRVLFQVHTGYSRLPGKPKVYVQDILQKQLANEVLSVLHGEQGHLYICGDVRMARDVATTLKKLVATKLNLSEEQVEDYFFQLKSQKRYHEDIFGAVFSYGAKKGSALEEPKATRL
Nature of the assay: Inhibition of mouse recombinant iNOS expressed in Escherichia coli assessed as NADPH consumption at 100 uM after 2 mins by spectrophotometry. In outline: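 Murine iNOS from E. coli (15–50 nM final) in 50 mM Hepes pH 7.4 with 5 mM DTT, 100 µM CaCl2, 200 µM NADPH, 10 µM H4B, 100 µM L-arginine and 100 µM compound. Cofactors and compound preincubated 2 min at 37 °C, enzyme added, and A340 followed for 3 min (ε 6.2 mM-1 cm-1). Given as % of 1% DMSO control NADPH oxidase rate.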

In assay [2] the target is T2, Nitric oxide synthase 3 (Bos taurus) (UniProt P29473).
T2 sequence (whole entry): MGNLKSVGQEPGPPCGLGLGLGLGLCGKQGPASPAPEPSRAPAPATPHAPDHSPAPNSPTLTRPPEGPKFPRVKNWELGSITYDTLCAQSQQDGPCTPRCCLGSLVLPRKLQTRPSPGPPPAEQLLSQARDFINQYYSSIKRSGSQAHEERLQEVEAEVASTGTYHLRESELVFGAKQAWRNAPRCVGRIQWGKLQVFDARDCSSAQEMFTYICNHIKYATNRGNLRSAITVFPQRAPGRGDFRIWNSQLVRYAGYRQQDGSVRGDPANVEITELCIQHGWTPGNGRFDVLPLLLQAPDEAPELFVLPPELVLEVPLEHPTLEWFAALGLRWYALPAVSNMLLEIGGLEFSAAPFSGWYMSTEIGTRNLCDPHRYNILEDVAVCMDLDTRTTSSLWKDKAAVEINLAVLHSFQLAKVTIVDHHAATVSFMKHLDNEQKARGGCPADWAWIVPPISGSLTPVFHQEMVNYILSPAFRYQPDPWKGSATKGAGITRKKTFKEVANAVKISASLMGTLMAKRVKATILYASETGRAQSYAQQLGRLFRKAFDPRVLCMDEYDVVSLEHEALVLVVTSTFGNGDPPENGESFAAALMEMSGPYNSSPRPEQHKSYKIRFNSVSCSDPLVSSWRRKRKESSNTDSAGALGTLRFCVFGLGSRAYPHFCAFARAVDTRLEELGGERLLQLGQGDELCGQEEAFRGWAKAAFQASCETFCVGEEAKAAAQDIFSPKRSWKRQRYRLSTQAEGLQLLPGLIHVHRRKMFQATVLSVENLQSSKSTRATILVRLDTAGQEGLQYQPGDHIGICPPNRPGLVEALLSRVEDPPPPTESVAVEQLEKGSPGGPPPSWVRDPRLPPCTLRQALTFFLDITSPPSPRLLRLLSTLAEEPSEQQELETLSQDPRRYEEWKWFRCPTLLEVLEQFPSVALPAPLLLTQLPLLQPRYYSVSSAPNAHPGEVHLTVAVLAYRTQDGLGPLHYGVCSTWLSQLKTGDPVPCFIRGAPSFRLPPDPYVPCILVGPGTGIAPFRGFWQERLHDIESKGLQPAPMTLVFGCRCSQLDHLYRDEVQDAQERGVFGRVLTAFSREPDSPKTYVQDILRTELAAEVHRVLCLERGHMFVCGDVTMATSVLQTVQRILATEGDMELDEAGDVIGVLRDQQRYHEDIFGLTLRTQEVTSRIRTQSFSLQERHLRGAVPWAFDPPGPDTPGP
Briefly: Inhibition of bovine recombinant eNOS expressed in Escherichia coli assessed as conversion of [gamma-14C]L-arginine to [14C]L-citrulline at 100 uM by radioactive assay relative to control. On the set-up: scale not given: the % may be the effect or the level left. In outline:
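Purified enzymes: rat nNOS from S. cerevisiae, murine iNOS and bovine eNOS from E. coli. Reaction 5 min at 37 °C in 50 mM Hepes pH 7.4 with DTT, 1 mM NADPH, H4B, FAD, FMN, [14C]L-arginine (2.5 µM L-arginine) and 100 µM compound in 1% DMSO. nNOS/eNOS also got 1 mM CaCl2 and CaM, which iNOS lacked. [14C]citrulline isolated on Dowex and counted by scintillation; % of DMSO control, n=3.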

In assay [3] the target is T1, Nitric oxide synthase, inducible (Mus musculus). Nature of the assay: Inhibition of mouse iNOS expressed in insect Sf9 cells assessed as residual activity at 100 uM by Griess assay relative to control. In outline: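 Murine iNOS produced in Sf9 insect cells. Buffer: 50 mM triethanolamine pH 7.5, 1 mM CHAPS, 10 mM 2-mercaptoethanol, 0.5 mM EDTA. Additions: 1 mM Mg2+, 5 µM FAD, 5 µM FMN, 0.5 mM NADPH, 10 µM H4B, 10 µg/ml CaM, 1 mM L-arginine. Compound at 100 µM final, 37 °C for 20 min. NADPH removed with LDH/pyruvate, then Griess read at 543 nm. Values are % of 1% DMSO control, 5 experiments.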
(The Griess reaction detects nitrite, a stable product of nitric oxide.)

As for `COc1ccc(C(=O)C2CN=C3C=C(C)C=CN3C2)cc1F.[O-][Cl+3]([O-])([O-])O` (stereo not drawn), the Remaining NADPH oxidation rate (% of DMSO control) in assay [1] amounted to 73%. For the same molecule, in assay [2], the Activity was found to be 59%.

For `CC1=CC=CC2=NCC(C(=O)c3ccc(Br)cc3)CN12` (stereo not drawn), the Activity in assay [3] was found to be 9%.

With `CCSC(=N)N`, in assay [3], the Activity was found to be 2%.

With `O=C(c1ccc(Cl)c(Cl)c1)C1CN=C2C=CC=CN2C1.[O-][Cl+3]([O-])([O-])O` (stereo not drawn), the Remaining NADPH oxidation rate (% of DMSO control) in assay [1] worked out at 100%. In addition, the Activity amounted to 95% in assay [3] and 83% in assay [2].

For the molecule `COc1ccc2cc(C(=O)C3CN=C4C=C(C)C=CN4C3)ccc2c1` (stereo not drawn), the Activity in assay [3] was determined as 72%.

In the case of `CC1=CC2=NCC(C(=O)c3ccc(Br)cc3)CN2C=C1` (stereo not drawn), the Activity in assay [3] is 33%.

With `CC1=CC2=NCC(C(=O)c3ccc(Cl)cc3)CN2C=C1` (stereo not drawn), the Activity in assay [3] came out at 28%.

Turning to `CC(=N)NCc1cccc(CN)c1`, in assay [3], the Activity amounted to 3%.

For the molecule `CC1=CC2=NCC(C(=O)c3ccc(-c4ccc(Br)cc4)cc3)CN2C(C)=C1` (stereo not drawn), the Remaining NADPH oxidation rate (% of DMSO control) in assay [1] was 72%. Also, the Activity in assay [2] was found to be 32%.

In the case of `CC1=CC2=NCC(C(=O)c3ccc(-c4ccc(C#N)cc4)cc3)CN2C=C1.Cl` (stereo not drawn), the Remaining NADPH oxidation rate (% of DMSO control) in assay [1] came out at 40%. Besides, in assay [2], the Activity turned out to be 18%.

Turning to `CC1=CC2=NCC(C(=O)c3ccc(OCc4ccc(Cl)cc4)cc3)CN2C=C1.[O-][Cl+3]([O-])([O-])O` (stereo not drawn), the Remaining NADPH oxidation rate (% of DMSO control) in assay [1] is 64%. Moreover, the Activity in assay [2] is 2%.

Regarding `CCCNC(=N)NCCC[C@H](N)C(=O)O`, the Activity in assay [3] was found to be 88%.

Turning to `CC1=CC2=NCC(C(=O)c3ccc(OCc4ccc(Br)cc4)cc3)CN2C=C1.Cl` (stereo not drawn), in assay [1], the Remaining NADPH oxidation rate (% of DMSO control) stood at 100%. Besides, the Activity in assay [2] stood at 77%.

As to `O=C(c1ccc2ccccc2c1)C1CN=C2C=CC=CN2C1` (stereo not drawn), the Activity in assay [3] is 97%.

For `CC1=CC=CC2=NCC(C(=O)c3ccc(F)cc3)CN12.[O-][Cl+3]([O-])([O-])O` (stereo not drawn), the Remaining NADPH oxidation rate (% of DMSO control) in assay [1] came out at 87%. Besides, the Activity was found to be 83% in assay [3] and 71% in assay [2].

For the molecule `CC1=CC2=NCC(C(=O)c3ccc(F)cc3)CN2C=C1` (stereo not drawn), the Activity in assay [3] was determined as 78%.

As to `O=C(c1ccc(Br)cc1)C1CN=C2C=CC=CN2C1` (stereo not drawn), the Activity in assay [3] was determined as 92%.

For `CC1=CC2=NCC(C(=O)c3ccc(-c4ccccc4)cc3)CN2C=C1` (stereo not drawn), in assay [3], the Activity is 40%.

`COc1ccc(-c2ccc(C(=O)C3CN=C4C=C(C)C=CN4C3)cc2)cc1.Cl` (stereo not drawn): the Remaining NADPH oxidation rate (% of DMSO control) in assay [1] came to 40%. Moreover, in assay [2], the Activity worked out at 15%.

Regarding `CC1=CC2=NCC(C(=O)c3ccc4cc(C)ccc4c3)CN2C=C1.[O-][Cl+3]([O-])([O-])O` (stereo not drawn), the Remaining NADPH oxidation rate (% of DMSO control) in assay [1] was found to be 70%. Besides, the Activity in assay [3] turned out to be 90%; in assay [2], 48%.

As to `CC1=CC2=NCC(C(=O)c3ccc4cc(C)ccc4c3)CN2C(C)=C1.[O-][Cl+3]([O-])([O-])O` (stereo not drawn), the Remaining NADPH oxidation rate (% of DMSO control) in assay [1] worked out at 72%. In addition, the Activity in assay [2] is 17%.

Take `CC1=CC=CC2=NCC(C(=O)c3ccc4ccccc4c3)CN12` (stereo not drawn): in assay [3], the Activity worked out at 75%.

Regarding `CC1=CC2=NCC(C(=O)c3ccc4ccccc4c3)CN2C=C1` (stereo not drawn), in assay [3], the Activity was 28%.

With `N=C(NCCC[C@H](N)C(=O)O)N[N+](=O)[O-]`, the Activity in assay [2] amounted to 5%.

Regarding `CC1=CC=CC2=NCC(C(=O)c3ccc(C)cc3)CN12.[O-][Cl+3]([O-])([O-])O` (stereo not drawn), the Remaining NADPH oxidation rate (% of DMSO control) in assay [1] was 94%. Also, the Activity turned out to be 99% in assay [3] and 84% in assay [2].

As for `CC1=CC2=NCC(C(=O)c3ccccc3)CN2C=C1` (stereo not drawn), in assay [3], the Activity stood at 16%.

Regarding `COc1ccc(C(=O)C2CN=C3C=CC=C(C)N3C2)cc1OC.[O-][Cl+3]([O-])([O-])O` (stereo not drawn), the Remaining NADPH oxidation rate (% of DMSO control) in assay [1] came to 92%. The Activity in assay [3] amounted to 95%; in assay [2], 81%.

Take `CC1=CC2=NCC(C(=O)c3ccc(-c4ccc(Br)cc4)cc3)CN2C=C1.[O-][Cl+3]([O-])([O-])O` (stereo not drawn): in assay [1], the Remaining NADPH oxidation rate (% of DMSO control) is 64%. In addition, in assay [2], the Activity was 65%.

Take `CC1=CC2=NCC(C(=O)c3ccc(OCc4ccc(C#N)cc4)cc3)CN2C=C1.[O-][Cl+3]([O-])([O-])O` (stereo not drawn): the Remaining NADPH oxidation rate (% of DMSO control) in assay [1] was determined as 77%. Besides, the Activity in assay [2] is 44%.
